Here are results for 1 compound from ChEMBL document CHEMBL4837218, “Synthesis and in vitro antitumour activity of 4(R)-methyl-3-O-phosphonomethyl-α-l-threose nucleosides” (Eur J Med Chem, 2021).

The IC50 is the concentration that inhibits the measured activity by half.

Assay [1] deals with MCF7. Description: Induction of apoptosis in human MCF7 cells assessed as reduction in Mcl-1 protein expression at 1 to 4 uM measured after 48 hrs by western blot analysis. As to conditions: dose 1-4 µM. The format is functional, cell-based. The procedure, abridged:
(§1)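 MCF-7 and MDA-MB-231 breast cancer cells treated 48 h with a concentration series, then lysed for protein. SDS-PAGE on 5–15% gels, transfer to nitrocellulose. Blocked 2 h in 5% nonfat milk/PBS-0.1% Tween 20, primary antibodies overnight at 4 °C, biotin-conjugated secondary 1 h. X-ray film detection with densitometric quantification.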
On the technique in general: In western blotting, separated proteins are transferred to a membrane and probed.

The subject of assay [2] is MCF7. Description: Induction of mitochondrial membrane potential loss in human MCF7 cells assessed as green fluorescence intensity at 4 uM measured after 48 hrs by JC1 staining-based flow cytometry analysis (reference value: 8.1 %). In kind it is functional. On the technique in general: Flow cytometry measures light scatter and fluorescence of single cells or particles in a stream.

For assay [3], the system named is MCF7. Kind of assay: Induction of DNA damage in human MCF7 cells assessed as increase in Chk2 phosphorylation at Thr68 residue at 1 to 4 uM measured after 48 hrs by western blot analysis. As to conditions: dose 1-4 µM. The format is functional, cell-based. The procedure, abridged:
(§2)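 Cells exposed to graded concentrations for 48 h, then proteins extracted. Run on SDS-PAGE (5–15% gels) and transferred to nitrocellulose. Blocked 2 h in 5% nonfat milk in PBS/0.1% Tween 20, primary antibody overnight at 4 °C, biotin-conjugated secondary 1 h. Visualized on X-ray film with densitometric quantitation; three independent experiments.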

In assay [4] the test system is MCF7. Kind of assay: Induction of G2/M phase cell cycle arrest in human MCF7 cells assessed as decrease in p-cdc2 protein expression at 1 to 4 uM measured after 48 hrs by western blot analysis. In kind it is functional, cell-based. As to conditions: dose 1-4 µM. The procedure, abridged:
as §2

For assay [5], the system named is MCF7. Kind of assay: Potency index, ratio of 5-FU IC50 to test compound IC50 for anticancer activity against human MCF7 cells measured after 72 hrs by MTT assay. In kind it is functional. The procedure, abridged: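 MTT assay: 3000 exponentially growing cells per well, 12 h at 37 °C. Medium replaced with compound at a range of concentrations for 72 h. MTT (5 mg/mL stock) added for 4 h, formazan dissolved in DMSO. Absorbance read at 570 nm (reference 630 nm); percent inhibition gives IC50. Index is 5-FU IC50 divided by test-compound IC50.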
(Formazan colour is commonly taken as a measure of viable cells.)

In assay [6] the test system is MDA-MB-231. Description: Induction of apoptosis in human MDA-MB-231 cells assessed as increase in cleaved PARP protein expression at 3 to 9 uM measured after 48 hrs by western blot analysis. In kind it is functional, cell-based. The note with it: dose 3-9 µM. The procedure, abridged: as §1
In assay [7] the test system is HeLa. Description: Anticancer activity against human HeLa cells assessed as inhibition of cell growth measured after 72 hrs by MTT assay. The format is functional, cell-based. The procedure, abridged:
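Cells seeded at 3000 exponentially growing cells/well and incubated 12 h at 37 °C. Medium then replaced with fresh medium containing graded compound concentrations for 72 h; 5-FU positive control. MTT (5 mg/mL solution) added for 4 h, formazan dissolved in DMSO, absorbance read at 570 nm (reference 630 nm). Relative percentage inhibition of viable cells calculated; IC50 reported as mean ± standard deviation.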

The test system of assay [8] is MDA-MB-231. Description: Induction of G2/M phase cell cycle arrest in human MDA-MB-231 cells assessed as decrease in cyclinB1 protein expression at 3 to 9 uM measured after 48 hrs by western blot analysis. In kind it is functional, cell-based. As to conditions: dose 3-9 µM. The procedure, abridged:
as §2

In assay [9] the test system is MCF7. Kind of assay: Induction of apoptosis in human MCF7 cells assessed as increase in cleaved caspase 3 protein expression at 4 uM measured after 48 hrs in presence of cdc25c inhibitor, NSC663284 by western blot analysis. In kind it is functional, cell-based. The procedure, abridged: (§3)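 Four arms per cell line: untreated, test compound, 0.3 µM NSC663284 alone, and combination. Proteins harvested after 48 h and resolved by SDS-PAGE on 5–15% gels, transferred to nitrocellulose. Blocked 2 h in milk/PBS-Tween, primary antibodies overnight at 4 °C, biotin-conjugated secondary. Read on X-ray film with densitometry.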

Assay [10] relates to MCF7. Description: Induction of apoptosis in human MCF7 cells assessed as increase in cleaved caspase 7 protein expression at 1 to 4 uM measured after 48 hrs by western blot analysis. The format is functional, cell-based. The note with it: dose 1-4 µM. The procedure, abridged: as §1
Assay [11] concerns MDA-MB-231. Description: Induction of apoptosis in human MDA-MB-231 cells assessed as early apoptotic cells at 9 uM measured after 48 hrs by Annexin V-FITC/propidium iodide staining based flow cytometric analysis (reference value: 1%). In kind it is functional.
The test system of assay [12] is MCF7. Kind of assay: Cell cycle arrest in human MCF7 cells assessed as accumulation at G1 phase at 4 uM measured after 48 hrs by propidium iodide staining based flow cytometry (reference value: 70.09 %). The format is functional.
Assay [13] deals with MCF7. Kind of assay: Induction of apoptosis in human MCF7 cells assessed as increase in cleaved caspase 9 protein expression at 4 uM measured after 48 hrs in presence of cdc25c inhibitor, NSC663284 by western blot analysis. The format is functional, cell-based. The procedure, abridged:
as §3

The subject of assay [14] is MDA-MB-231. Kind of assay: Induction of apoptosis in human MDA-MB-231 cells assessed as increase in cleaved caspase 3 protein expression at 9 uM measured after 48 hrs in presence of cdc25c inhibitor, NSC663284 by western blot analysis. The format is functional, cell-based. The procedure, abridged:
as §3

Assay [15] concerns MCF7. Kind of assay: Induction of apoptosis in human MCF7 cells assessed as increase in cleaved caspase 9 protein expression at 1 to 4 uM measured after 48 hrs by western blot analysis. In kind it is functional, cell-based. As to conditions: dose 1-4 µM. The procedure, abridged: as §1
Assay [16] relates to MDA-MB-231. Description: Induction of apoptosis in human MDA-MB-231 cells assessed as increase in cleaved caspase 9 protein expression at 9 uM measured after 48 hrs in presence of cdc25c inhibitor, NSC663284 by western blot analysis. In kind it is functional, cell-based. The procedure, abridged:
as §3

In assay [17] the test system is MDA-MB-231. Description: Induction of apoptosis in human MDA-MB-231 cells assessed as increase in cleaved caspase 9 protein expression at 3 to 9 uM measured after 48 hrs by western blot analysis. The format is functional, cell-based. As to conditions: dose 3-9 µM. The procedure, abridged:
as §1

Each structure is given as a SMILES string. Calls of active or inactive are those of the source. No cut-off for these calls is given here.

On to `C[C@H]1O[C@@H](n2cnc3c(N)nc(F)nc32)[C@H](O)[C@H]1OCP(=O)([O-])[O-].[Na+].[Na+]`, for which the result in assay [1], in assay [3], in assay [4], in assay [6], in assay [8] and in assay [10] was Active. Besides, the outcome in assay [15] and in assay [17] was Active. Also, the Activity is on record as 58.1% in assay [2], 24.8% in assay [11] and 41.95% in assay [12]. In assay [5], the “Ratio IC50” value is listed as 41. Also, the half-maximal inhibitory concentration (IC50) in assay [7] is 6.2 µM. In addition, the outcome in [9], in assay [13], in assay [14] and in assay [16] was inactive.
